{"source": "ChEMBL document CHEMBL1142158", "about": "“Antibacterial activity and mechanism of action of a novel anilinouracil-fluoroquinolone hybrid compound” (Antimicrob Agents Chemother, 2007)", "key": {"[1]": {"experiment": "Therapeutic index, CC50 for MRC5 cells/MIC for Staphylococcus aureus Smith", "format": "cell-based", "settings": "human"}, "Staphylococcus aureus [2]": {"system": "Staphylococcus aureus", "experiment": "Antibacterial activity against Staphylococcus aureus Smith in presence of 10% FCS", "format": "functional"}, "Streptococcus pneumoniae [3]": {"system": "Streptococcus pneumoniae", "experiment": "Antibacterial activity against penicillin-resistant Streptococcus pneumoniae 700674", "format": "functional", "how_it_was_run": "(§1)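 Streptococci tested by CLSI broth microdilution in Mueller-Hinton broth with 5% defibrinated horse blood, log-phase inoculum at 1 x 10^5 CFU/ml. Incubated 37°C with shaking, 16 to 20 h, in 5% humidified CO2. Compounds at 1% DMSO final. MIC is the lowest concentration without growth by OD600. Quadruplicate; highest MIC reported.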"}, "Staphylococcus aureus [4]": {"system": "Staphylococcus aureus", "experiment": "Antibacterial activity against mupirocin-resistant Staphylococcus aureus 777", "format": "functional", "how_it_was_run": "(§2)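 Broth microdilution per CLSI with modified incubation. Log-phase cultures in cation-adjusted Mueller-Hinton broth, seeded at 1 x 10^5 CFU/ml. Compounds from DMSO stocks, 1% DMSO final. Incubated 37°C, 16 to 20 h, shaken. Growth read as OD600. MIC is the lowest concentration with no apparent growth. Run in quadruplicate; highest value reported.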"}, "Staphylococcus aureus [5]": {"system": "Staphylococcus aureus", "experiment": "Antibacterial activity against methicillin-resistant Staphylococcus aureus B42876", "format": "functional", "how_it_was_run": "as §2"}, "Enterococcus faecium [6]": {"system": "Enterococcus faecium", "experiment": "Antibacterial activity against vancomycin-resistant Enterococcus faecium B42762", "format": "functional", "how_it_was_run": "as §2"}, "Staphylococcus aureus [7]": {"system": "Staphylococcus aureus", "experiment": "Antibacterial activity against HB-EMAU-resistant and ciprofloxacin-resistant Staphylococcus aureus Smith", "format": "functional", "how_it_was_run": "as §2"}, "Enterococcus faecalis [8]": {"system": "Enterococcus faecalis", "experiment": "Antibacterial activity against vancomycin-resistant Enterococcus faecalis 51575", "format": "functional", "how_it_was_run": "as §2"}, "Bacillus thuringiensis [9]": {"system": "Bacillus thuringiensis", "experiment": "Antibacterial activity against Bacillus thuringiensis 10792", "format": "functional"}, "Pseudomonas aeruginosa": {"system": "Pseudomonas aeruginosa", "experiment": "Antibacterial activity against Pseudomonas aeruginosa 27853", "format": "functional"}, "Staphylococcus aureus [10]": {"system": "Staphylococcus aureus", "experiment": "Antibacterial activity against methicillin-resistant Staphylococcus aureus 1094", "format": "functional", "how_it_was_run": "as §2"}, "[11]": {"experiment": "Inhibition of Bacillus subtilis gyrase"}, "Enterococcus faecium [12]": {"system": "Enterococcus faecium", "experiment": "Antibacterial activity against Enterococcus faecium 19434", "format": "functional", "how_it_was_run": "as §2"}, "Bacillus subtilis [13]": {"system": "Bacillus subtilis", "experiment": "Antibacterial activity against Bacillus subtilis BD54", "format": "functional"}, "Staphylococcus aureus [14]": {"system": "Staphylococcus aureus", "experiment": "Antibacterial activity against Staphylococcus aureus 25923", "format": "functional", "how_it_was_run": "as §2"}, "Enterococcus faecalis [15]": {"system": "Enterococcus faecalis", "experiment": "Antibacterial activity against Enterococcus faecalis 29212", "format": "functional", "how_it_was_run": "as §2"}, "Bacillus cereus [16]": {"system": "Bacillus cereus", "experiment": "Antibacterial activity against Bacillus cereus 4342", "format": "functional"}, "Staphylococcus aureus [17]": {"system": "Staphylococcus aureus", "experiment": "Antibacterial activity against Staphylococcus aureus 1081", "format": "functional", "how_it_was_run": "as §2"}, "Bacillus subtilis [18]": {"system": "Bacillus subtilis", "experiment": "Inhibition of DNA synthesis in Bacillus subtilis BD54", "format": "functional, organism-based", "how_it_was_run": "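B. subtilis BD54 grown to log phase in C plus 50 medium; compound in DMSO added with [8-3H]adenine at time zero, at 5x or 1x MIC; samples over time. DNA = alkali-insensitive TCA-insoluble label; RNA = total TCA-insoluble minus DNA. Effect judged against diluent-control incorporation.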"}, "Enterococcus faecalis [19]": {"system": "Enterococcus faecalis", "experiment": "Antibacterial activity against vancomycin-resistant Enterococcus faecalis 51299", "format": "functional", "how_it_was_run": "as §2"}, "Escherichia coli [20]": {"system": "Escherichia coli", "experiment": "Antibacterial activity against ciprofloxacin-resistant Escherichia coli XL1-Blue", "format": "functional", "how_it_was_run": "as §2"}, "Staphylococcus aureus [21]": {"system": "Staphylococcus aureus", "experiment": "Antibacterial activity against Staphylococcus aureus Smith 13709", "format": "functional", "how_it_was_run": "as §2"}, "Streptococcus pneumoniae [22]": {"system": "Streptococcus pneumoniae", "experiment": "Antibacterial activity against penicillin-resistant Streptococcus pneumoniae 700673", "format": "functional", "how_it_was_run": "as §1"}, "Streptococcus pneumoniae [23]": {"system": "Streptococcus pneumoniae", "experiment": "Antibacterial activity against penicillin-resistant Streptococcus pneumoniae 700670", "format": "functional", "how_it_was_run": "as §1"}, "Streptococcus pyogenes": {"system": "Streptococcus pyogenes", "experiment": "Antibacterial activity against Streptococcus pyogenes 12344", "format": "functional"}, "Staphylococcus aureus [24]": {"system": "Staphylococcus aureus", "experiment": "Antibacterial activity against ciprofloxacin-resistant Staphylococcus aureus Smith", "format": "functional", "how_it_was_run": "as §2"}, "Enterococcus faecium [25]": {"system": "Enterococcus faecium", "experiment": "Antibacterial activity against vancomycin-resistant Enterococcus faecium 1644", "format": "functional", "how_it_was_run": "as §2"}, "Staphylococcus aureus [26]": {"system": "Staphylococcus aureus", "experiment": "Antibacterial activity against methicillin-resistant Staphylococcus aureus 1132", "format": "functional", "how_it_was_run": "as §2"}, "Staphylococcus aureus [27]": {"system": "Staphylococcus aureus", "experiment": "Antibacterial activity against HB-EMAU-resistant Staphylococcus aureus Smith", "format": "functional", "how_it_was_run": "as §2"}, "Enterococcus faecalis [28]": {"system": "Enterococcus faecalis", "experiment": "Antibacterial activity against vancomycin-resistant Enterococcus faecalis 700802", "format": "functional", "how_it_was_run": "as §2"}, "[29]": {"experiment": "Cytotoxicity against human MRC5 cells", "format": "cell-based", "how_it_was_run": "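MRC-5 human diploid fibroblasts, 4 x 10^3 cells per well, exposed to compound from DMSO stock (final 1%) in minimal essential medium with 10% fetal calf serum for 72 h at 37°C beside a DMSO-only control.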"}, "[30]": {"system": "Stenotrophomonas maltophilia", "experiment": "Antibacterial activity against Stenotrophomonas maltophilia 13637", "format": "functional"}, "Streptococcus pneumoniae [31]": {"system": "Streptococcus pneumoniae", "experiment": "Antibacterial activity against penicillin-resistant Streptococcus pneumoniae 700677", "format": "functional", "how_it_was_run": "as §1"}, "[32]": {"experiment": "Inhibition of Bacillus subtilis topoisomerase 4"}, "Streptococcus pneumoniae [33]": {"system": "Streptococcus pneumoniae", "experiment": "Antibacterial activity against Streptococcus pneumoniae 49619", "format": "functional", "how_it_was_run": "as §1"}, "Enterococcus faecium [34]": {"system": "Enterococcus faecium", "experiment": "Antibacterial activity against vancomycin and linezolid-resistant Enterococcus faecium F118", "format": "functional", "how_it_was_run": "as §2"}, "Staphylococcus aureus [35]": {"system": "Staphylococcus aureus", "experiment": "Antibacterial activity against mupirocin-sensitive Staphylococcus aureus 2529", "format": "functional"}, "Staphylococcus aureus [36]": {"system": "Staphylococcus aureus", "experiment": "Antibacterial activity against methicillin-resistant Staphylococcus aureus 1123", "format": "functional", "how_it_was_run": "as §2"}, "Klebsiella pneumoniae": {"system": "Klebsiella pneumoniae", "experiment": "Antibacterial activity against Klebsiella pneumoniae 5657", "format": "functional"}, "Streptococcus pneumoniae [37]": {"system": "Streptococcus pneumoniae", "experiment": "Antibacterial activity against penicillin-resistant Streptococcus pneumoniae 700671", "format": "functional", "how_it_was_run": "as §1"}, "Escherichia coli [38]": {"system": "Escherichia coli", "experiment": "Antibacterial activity against Escherichia coli J53", "format": "functional"}, "Bacillus anthracis": {"system": "Bacillus anthracis", "experiment": "Antibacterial activity against Bacillus anthracis Sterne", "format": "functional"}, "Bacillus cereus [39]": {"system": "Bacillus cereus", "experiment": "Antibacterial activity against Bacillus cereus 6464", "format": "functional"}, "Bacillus thuringiensis [40]": {"system": "Bacillus thuringiensis", "experiment": "Antibacterial activity against Bacillus thuringiensis 33679", "format": "functional"}}, "note": "Active and inactive are the calls of the source. No cut-off for these calls is given here.", "data": [{"smiles": "CC1CN(c2c(F)cc3c(=O)c(C(=O)O)cn(C4CC4)c3c2F)CCN1", "note": "(centres undefined)", "values": [{"measurement": "selectivity ratio", "setting": "[1]", "value": "> 1000"}, {"measurement": "MIC", "setting": "Staphylococcus aureus [2]", "value": 0.078, "unit": "µg/mL"}, {"measurement": "MIC", "setting": "Streptococcus pneumoniae [3]", "value": 0.625, "unit": "µg/mL"}, {"measurement": "MIC", "setting": "Staphylococcus aureus [4]", "value": 40, "unit": "µg/mL"}, {"measurement": "MIC", "setting": "Staphylococcus aureus [5]", "value": 80, "unit": "µg/mL"}, {"measurement": "MIC", "setting": "Enterococcus faecium [6]", "value": 40, "unit": "µg/mL"}, {"measurement": "MIC", "setting": "Staphylococcus aureus [7]", "value": 5, "unit": "µg/mL"}, {"measurement": "MIC", "setting": "Enterococcus faecalis [8]", "value": 0.313, "unit": "µg/mL"}, {"measurement": "MIC", "setting": "Bacillus thuringiensis [9]", "value": 0.156, "unit": "µg/mL"}, {"measurement": "MIC", "setting": "Pseudomonas aeruginosa", "value": 0.313, "unit": "µg/mL"}, {"measurement": "MIC", "setting": "Staphylococcus aureus [10]", "value": 20, "unit": "µg/mL"}, {"measurement": "IC50", "setting": "[11]", "value": 5.6, "unit": "µM"}, {"measurement": "MIC", "setting": "Enterococcus faecium [12]", "value": 10, "unit": "µg/mL"}, {"measurement": "MIC", "setting": "Bacillus subtilis [13]", "value": 0.039, "unit": "µg/mL"}, {"measurement": "MIC", "setting": "Staphylococcus aureus [14]", "value": 0.156, "unit": "µg/mL"}, {"measurement": "MIC", "setting": "Enterococcus faecalis [15]", "value": 0.313, "unit": "µg/mL"}, {"measurement": "MIC", "setting": "Bacillus cereus [16]", "value": 0.078, "unit": "µg/mL"}, {"measurement": "MIC", "setting": "Staphylococcus aureus [17]", "value": 10, "unit": "µg/mL"}, {"measurement": "Activity", "setting": "Bacillus subtilis [18]", "value": "Active"}, {"measurement": "MIC", "setting": "Enterococcus faecalis [19]", "value": 0.313, "unit": "µg/mL"}, {"measurement": "MIC", "setting": "Escherichia coli [20]", "value": 40, "unit": "µg/mL"}, {"measurement": "MIC", "setting": "Staphylococcus aureus [21]", "value": 0.078, "unit": "µg/mL"}, {"measurement": "MIC", "setting": "Streptococcus pneumoniae [22]", "value": 0.156, "unit": "µg/mL"}, {"measurement": "MIC", "setting": "Streptococcus pneumoniae [23]", "value": 0.313, "unit": "µg/mL"}, {"measurement": "MIC", "setting": "Streptococcus pyogenes", "value": 0.156, "unit": "µg/mL"}, {"measurement": "MIC", "setting": "Staphylococcus aureus [24]", "value": 5, "unit": "µg/mL"}, {"measurement": "MIC", "setting": "Enterococcus faecium [25]", "value": 40, "unit": "µg/mL"}, {"measurement": "MIC", "setting": "Staphylococcus aureus [26]", "value": 0.156, "unit": "µg/mL"}, {"measurement": "MIC", "setting": "Staphylococcus aureus [27]", "value": 0.078, "unit": "µg/mL"}, {"measurement": "MIC", "setting": "Enterococcus faecalis [28]", "value": 0.313, "unit": "µg/mL"}, {"measurement": "CC50", "setting": "[29]", "value": "> 80", "unit": "µg/mL"}, {"measurement": "MIC", "setting": "[30]", "value": 0.078, "unit": "µg/mL"}, {"measurement": "MIC", "setting": "Streptococcus pneumoniae [31]", "value": 0.625, "unit": "µg/mL"}, {"measurement": "IC50", "setting": "[32]", "value": 4.2, "unit": "µM"}, {"measurement": "MIC", "setting": "Streptococcus pneumoniae [33]", "value": 0.313, "unit": "µg/mL"}, {"measurement": "MIC", "setting": "Enterococcus faecium [34]", "value": 80, "unit": "µg/mL"}, {"measurement": "MIC", "setting": "Staphylococcus aureus [35]", "value": 80, "unit": "µg/mL"}, {"measurement": "MIC", "setting": "Staphylococcus aureus [36]", "value": 20, "unit": "µg/mL"}, {"measurement": "MIC", "setting": "Klebsiella pneumoniae", "value": 0.156, "unit": "µg/mL"}, {"measurement": "MIC", "setting": "Streptococcus pneumoniae [37]", "value": 0.313, "unit": "µg/mL"}, {"measurement": "MIC", "setting": "Escherichia coli [38]", "value": 0.01, "unit": "µg/mL"}, {"measurement": "MIC", "setting": "Bacillus anthracis", "value": 0.039, "unit": "µg/mL"}, {"measurement": "MIC", "setting": "Bacillus cereus [39]", "value": 0.078, "unit": "µg/mL"}, {"measurement": "MIC", "setting": "Bacillus thuringiensis [40]", "value": 0.078, "unit": "µg/mL"}]}]}
